Results on 6 molecules are retold here after ChEMBL document CHEMBL3271988, “Nitrogen analogues of 1,4-benzoquinones. Activities against the ascitic sarcoma 180 of mice” (J Med Chem, 1978).

For series [1], the system named is Sarcoma-180. Nature of the series: Antitumor activity against mouse Sarcoma 180 cells allografted in Swiss mouse assessed as cure at 150 mg/kg, ip three doses were given at 24 hrs interval starting 24 hrs after allograft injection measured after 60 days. Format: functional, organism-based. The arrangement: dose 150 mg/kg. Summed up: (§1)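 Swiss mice given 10^6 ascitic sarcoma 180 cells ip. Starting 24 h later, three ip doses were given 24 h apart. Controls got isotonic salt solution on the same schedule. A cure was a mouse alive with no evidence of cancer cells 60 days after cell injection, reported per 6 mice.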

Series [2] can be described thus: Acute toxicity in single ip dosed Swiss mouse assessed as death up to 5 days. It counts as organism-based. As to conditions: in vivo. Summed up: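 Male Swiss mice given one ip dose. LD50 taken as the single dose killing 50% of animals within 5 days.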
Series [3] has as its system Sarcoma-180. Description: Antitumor activity against mouse Sarcoma 180 cells allografted in Swiss mouse assessed as survival at 150 mg/kg, ip three doses were given at 24 hrs interval starting 24 hrs after allograft injection measured after 5 days. It counts as functional, organism-based. Set-up: dose 150 mg/kg. Summed up: (§2)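 Swiss mice were injected ip with 10^6 ascitic sarcoma 180 cells. Three daily ip doses followed, the first 24 h after cell injection. The read-out was the number of mice surviving at 5 days, out of 6 treated.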

Series [4] has as its system Sarcoma-180. Description: Antitumor activity against mouse Sarcoma 180 cells allografted in Swiss mouse assessed as weight gain at 150 mg/kg, ip three doses were given at 24 hrs interval starting 24 hrs after allograft injection measured after 3 days relative to control. Format: functional. As to conditions: route intraperitoneal. Summed up:
(§3)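 Ascitic sarcoma 180 model in Swiss mice: 10^6 cells ip, then three ip doses at 24-h intervals beginning 24 h later. Mice were weighed 1 day after cell injection and again 3 days later (24 h after the third dose). Percent weight gain of treated mice was compared with saline-treated controls on the same schedule.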

Series [5] in a line: Redox potential of the compound in alcohol-water solution. As to conditions: buffer.
Series [6] concerns Sarcoma-180. Description: Antitumor activity against mouse Sarcoma 180 cells allografted in Swiss mouse at 150 mg/kg, ip three doses were given at 24 hrs interval starting 24 hrs after allograft injection relative to control. Format: functional. As to conditions: route intraperitoneal. In short, it runs like this: (§4)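 Swiss mice received 10^6 ascitic sarcoma 180 cells ip, then three ip doses 24 h apart starting at 24 h. Controls got isotonic salt solution on the same schedule. T/C% is mean survival time of treated over controls (6 mice per group).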

In series [7] the test system is Sarcoma-180. Nature of the series: Antitumor activity against mouse Sarcoma 180 cells allografted in Swiss mouse assessed as survival time at 150 mg/kg, ip three doses were given at 24 hrs interval starting 24 hrs after allograft injection relative to control. It counts as functional. As to conditions: route intraperitoneal. Summed up:
(§5)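 Swiss mice inoculated ip with 10^6 ascitic sarcoma 180 cells. Compound given ip daily ×3 at 24-h intervals, starting 24 h after inoculation. Controls received isotonic saline on the same schedule; 6 mice per group. Mice alive at 60 days counted as 60 days in mean survival (±SD).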

The test system of series [8] is Sarcoma-180. Description: Antitumor activity against mouse Sarcoma 180 cells allografted in Swiss mouse assessed as weight gain at 15 mg/kg, ip three doses were given at 24 hrs interval starting 24 hrs after allograft injection measured after 3 days relative to control. It counts as functional. As to conditions: route intraperitoneal. In short, it runs like this:
as §3

Series [9] concerns Sarcoma-180. Description: Antitumor activity against mouse Sarcoma 180 cells allografted in Swiss mouse assessed as survival time at 15 mg/kg, ip three doses were given at 24 hrs interval starting 24 hrs after allograft injection relative to control. Format: functional. As to conditions: route intraperitoneal. In short, it runs like this: as §5
Series [10] has as its system Sarcoma-180. Nature of the series: Antitumor activity against mouse Sarcoma 180 cells allografted in Swiss mouse at 15 mg/kg, ip three doses were given at 24 hrs interval starting 24 hrs after allograft injection relative to control. It counts as functional. As to conditions: route intraperitoneal. Summed up:
as §4

Series [11] relates to Sarcoma-180. Nature of the series: Antitumor activity against mouse Sarcoma 180 cells allografted in Swiss mouse assessed as survival at 15 mg/kg, ip three doses were given at 24 hrs interval starting 24 hrs after allograft injection measured after 5 days. The arrangement: dose 15 mg/kg. Format: functional, organism-based. In short, it runs like this: as §2
The test system of series [12] is Sarcoma-180. Nature of the series: Antitumor activity against mouse Sarcoma 180 cells allografted in Swiss mouse assessed as survival time at 10 mg/kg, ip three doses were given at 24 hrs interval starting 24 hrs after allograft injection relative to control. It counts as functional. As to conditions: route intraperitoneal. Summed up:
as §5

Series [13] has as its system Sarcoma-180. Nature of the series: Antitumor activity against mouse Sarcoma 180 cells allografted in Swiss mouse at 10 mg/kg, ip three doses were given at 24 hrs interval starting 24 hrs after allograft injection relative to control. It counts as functional. As to conditions: route intraperitoneal. In short, it runs like this: as §4
In series [14] the test system is Sarcoma-180. Nature of the series: Antitumor activity against mouse Sarcoma 180 cells allografted in Swiss mouse assessed as survival at 10 mg/kg, ip three doses were given at 24 hrs interval starting 24 hrs after allograft injection measured after 5 days. It counts as functional, organism-based. The arrangement: dose 10 mg/kg. Summed up: as §2
In series [15] the test system is Sarcoma-180. Description: Antitumor activity against mouse Sarcoma 180 cells allografted in Swiss mouse assessed as weight gain at 10 mg/kg, ip three doses were given at 24 hrs interval starting 24 hrs after allograft injection measured after 3 days relative to control. Format: functional. As to conditions: route intraperitoneal. In short, it runs like this:
as §3

Series [16] has as its system Sarcoma-180. Nature of the series: Antitumor activity against mouse Sarcoma 180 cells allografted in Swiss mouse assessed as cure at 10 mg/kg, ip three doses were given at 24 hrs interval starting 24 hrs after allograft injection measured after 60 days. Set-up: dose 10 mg/kg. It counts as functional, organism-based. In short, it runs like this: as §1
Series [17] deals with Sarcoma-180. Description: Antitumor activity against mouse Sarcoma 180 cells allografted in Swiss mouse assessed as survival time at 20 mg/kg, ip three doses were given at 24 hrs interval starting 24 hrs after allograft injection relative to control. Format: functional. As to conditions: route intraperitoneal. Summed up: as §5
Series [18] deals with Sarcoma-180. Nature of the series: Antitumor activity against mouse Sarcoma 180 cells allografted in Swiss mouse at 20 mg/kg, ip three doses were given at 24 hrs interval starting 24 hrs after allograft injection relative to control. As to conditions: route intraperitoneal. It counts as functional. Summed up:
as §4

Series [19] has as its system Sarcoma-180. Description: Antitumor activity against mouse Sarcoma 180 cells allografted in Swiss mouse assessed as cure at 20 mg/kg, ip three doses were given at 24 hrs interval starting 24 hrs after allograft injection measured after 60 days. Set-up: dose 20 mg/kg. Format: functional, organism-based. In short, it runs like this:
as §1

The subject of series [20] is Sarcoma-180. Description: Antitumor activity against mouse Sarcoma 180 cells allografted in Swiss mouse assessed as weight gain at 20 mg/kg, ip three doses were given at 24 hrs interval starting 24 hrs after allograft injection measured after 3 days relative to control. It counts as functional. As to conditions: route intraperitoneal. In short, it runs like this: as §3

Series [21] has as its system Sarcoma-180. Nature of the series: Antitumor activity against mouse Sarcoma 180 cells allografted in Swiss mouse assessed as survival at 20 mg/kg, ip three doses were given at 24 hrs interval starting 24 hrs after allograft injection measured after 5 days. Format: functional, organism-based. The arrangement: dose 20 mg/kg. In short, it runs like this: as §2
A short description of series [22]: Half life of the compound in water at pH 7 at 25 degC by spectrophotometry. It counts as physicochemical. In short, it runs like this:
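Compound dissolved in absolute ethanol, then diluted into 0.01 M Tris buffer brought to pH 7 with HCl, 25 °C. Absorbance at λmax followed over hours or days; log absorbance vs time fitted by least squares, rate constant and half-time taken from the slope.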

The subject of series [23] is Sarcoma-180. Nature of the series: Antitumor activity against mouse Sarcoma 180 cells allografted in Swiss mouse assessed as cure at 30 mg/kg, ip three doses were given at 24 hrs interval starting 24 hrs after allograft injection measured after 60 days. Format: functional, organism-based. The arrangement: dose 30 mg/kg. In short, it runs like this:
as §1

The test system of series [24] is Sarcoma-180. Description: Antitumor activity against mouse Sarcoma 180 cells allografted in Swiss mouse assessed as survival time at 30 mg/kg, ip three doses were given at 24 hrs interval starting 24 hrs after allograft injection relative to control. As to conditions: route intraperitoneal. Format: functional. Summed up:
as §5

Series [25] deals with Sarcoma-180. Description: Antitumor activity against mouse Sarcoma 180 cells allografted in Swiss mouse at 30 mg/kg, ip three doses were given at 24 hrs interval starting 24 hrs after allograft injection relative to control. Format: functional. As to conditions: route intraperitoneal. In short, it runs like this: as §4
In series [26] the test system is Sarcoma-180. Description: Antitumor activity against mouse Sarcoma 180 cells allografted in Swiss mouse assessed as survival at 30 mg/kg, ip three doses were given at 24 hrs interval starting 24 hrs after allograft injection measured after 5 days. It counts as functional, organism-based. Set-up: dose 30 mg/kg. In short, it runs like this:
as §2

For series [27], the system named is Sarcoma-180. Nature of the series: Antitumor activity against mouse Sarcoma 180 cells allografted in Swiss mouse assessed as weight gain at 30 mg/kg, ip three doses were given at 24 hrs interval starting 24 hrs after allograft injection measured after 3 days relative to control. As to conditions: route intraperitoneal. Format: functional. In short, it runs like this: as §3

Calls of active or inactive are those of the source. No cut-off for these calls is given here.

Regarding `O=C1C=CC(=NO)C=C1`, the result in the series with Sarcoma-180 [1] was inactive. For the same molecule, the LD50 at 120 h in [2] came out at 260 mg/kg. The result in the series with Sarcoma-180 [3] was Active. Also, the Activity in the series with Sarcoma-180 [4] was -5.2%. Besides, the Redox potential in series [5] worked out at 0.544 V. Moreover, in the series with Sarcoma-180 [6], the T/C is recorded as 135%. Moreover, the Survival with Sarcoma-180 [7] worked out at 17.8 days.

Consider `O=C1C=C/C(=N/O)C(Br)=C1`, for which the outcome in the series on Sarcoma-180 [1] was inactive. For the same molecule, in series [2], the LD50 at 120 h was determined as 1090 mg/kg. For the same molecule, in the series with Sarcoma-180 [3], the result was Active. In the series on Sarcoma-180 [4], the Activity is on record as 6.4%. In [5], this molecule gave a Redox potential of 0.532 V. For the same molecule, in the series on Sarcoma-180 [6], the T/C is 158%. Further, the Survival with Sarcoma-180 [7] was found to be 18.2 days.

As for `O=C1C=CC(=Nc2ccc([O-])cc2)C=C1.[Na+]`, the Activity in the series with Sarcoma-180 [8] is listed as -2.2%. Further, in [2], the LD50 at 120 h came out at 50 mg/kg. For the same molecule, the Survival with Sarcoma-180 [9] came to 32.8 days. In addition, in the series with Sarcoma-180 [10], the T/C was 214%. For the same molecule, in the series with Sarcoma-180 [11], the result was Active.

As to `COC1=C/C(=N\c2ccc(N(C)C)cc2)C=CC1=O`, in the series with Sarcoma-180 [12], the Survival amounted to 19.3 days. Further, the T/C with Sarcoma-180 [13] is 181%. Moreover, the LD50 at 120 h in series [2] was 25 mg/kg. In addition, the outcome with Sarcoma-180 [14] was Active. For the same molecule, the Activity in the series on Sarcoma-180 [15] worked out at 1.9%. The outcome with Sarcoma-180 [16] was inactive. Besides, in series [5], the Redox potential came to 0.561 V.

As for `CC(=O)Oc1ccc(N=C2C=CC(=O)C=C2)cc1`, the LD50 at 120 h in series [2] was determined as 90 mg/kg. This molecule also displayed a Redox potential in [5] of 0.633 V. The Survival in the series with Sarcoma-180 [17] stood at 19.2 days. The molecule further displayed a T/C in the series with Sarcoma-180 [18] of 130%. Besides, the outcome with Sarcoma-180 [19] was inactive. Also, the Activity with Sarcoma-180 [20] is on record as -1.5%. Also, in the series on Sarcoma-180 [21], the outcome was Active.

On to `CN(C)c1ccc(N=C2C=CC(=O)C=C2)cc1`, for which the half-life in [22] was 29.2 days. In series [2], the LD50 at 120 h is 80 mg/kg. Besides, the result in the series on Sarcoma-180 [23] was inactive. For the same molecule, the Redox potential in [5] worked out at 0.628 V. In addition, the Survival in the series on Sarcoma-180 [24] stood at 19.2 days. The molecule further yielded a T/C in the series with Sarcoma-180 [25] of 132%. For the same molecule, the result with Sarcoma-180 [26] was Active. Also, the Activity in the series on Sarcoma-180 [27] is -0.9%.

The LD50 is the dose at which mortality reaches 50%. As usually defined, the T/C is the result in the treated group divided by that in the control group, in per cent. As a reminder, the half-life is the time in which the quantity being followed falls by half.
